High-throughput results deposited in PubChem BioAssay by several laboratories.
This is a sample that favours compounds with a hit; in the whole collection about 5.5% have one here.
PLAP act = activates human placental alkaline phosphatase. P05187. purified PLAP enzyme, luminescent substrate read-out; active compounds read high. activation fold at 20 µM. actives 1.2% (n = 96,000); in the data active means activation fold above about 2
Target sequence (P05187 whole entry, looked up): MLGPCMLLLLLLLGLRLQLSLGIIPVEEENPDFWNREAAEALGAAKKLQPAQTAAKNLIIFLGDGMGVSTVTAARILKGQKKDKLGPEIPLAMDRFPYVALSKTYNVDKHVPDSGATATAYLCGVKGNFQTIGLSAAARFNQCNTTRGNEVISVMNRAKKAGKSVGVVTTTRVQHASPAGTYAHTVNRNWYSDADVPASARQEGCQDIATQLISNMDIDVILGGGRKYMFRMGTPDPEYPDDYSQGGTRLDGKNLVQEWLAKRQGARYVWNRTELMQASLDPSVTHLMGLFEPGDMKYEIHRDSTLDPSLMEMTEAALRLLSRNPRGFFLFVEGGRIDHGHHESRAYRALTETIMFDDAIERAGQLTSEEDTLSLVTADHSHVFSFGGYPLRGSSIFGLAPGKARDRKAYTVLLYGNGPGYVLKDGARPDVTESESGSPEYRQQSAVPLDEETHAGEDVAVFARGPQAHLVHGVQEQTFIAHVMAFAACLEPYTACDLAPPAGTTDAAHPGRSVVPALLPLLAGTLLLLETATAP
HePTP inh = blocks human HePTP tyrosine phosphatase. recombinant HePTP phosphatase activity, OD absorbance. inhibition, % at 20 µM. actives 0.64% (n = 110,000). AID 521. P35236; in the data active means inhibition above about 50%;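 further: plate controls were vehicle for no effect and reference inhibitor for full effect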
PostGolgi ctrl = yeast control strain growth, post-Golgi counter-screen. efflux-deficient yeast background strain, growth absorbance A615, 16 h. inhibition, % at 10 µM. actives 5% (n = 98,000). AID 738
PostGolgi yeast = growth inhibition of a yeast mutant, post-Golgi transport screen; post-Golgi transport phenotypic cell assay; inhibition, % at 10 µM; actives 0.9% (n = 98,000); AID 739;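 further: yeast cells grown in 1536-well plates; yeast grown about 18 h at 30C before absorbance read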
Ecoli WT expand = growth inhibitors of E. coli BW25113 wild type. OD600 absorbance. growth inhibition, % at 100 µM. actives 0.15% (n = 98,000);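 active means growth inhibition above about 50% at one test dose, limit read from the data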;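 further: growth measured after 20 h incubation at 37 °C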
Ecoli tolC = E. coli tolC mutant growth inhibition | E. coli BW25113 tolC mutant growth, OD615 | growth inhibition, % at 10 µM (by protocol) | actives 2.2% (n = 65,000) | AID 573;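 active means growth inhibition at or above a cutoff equal to the mean over every tested compound plus 3 SD, cut at about 60% in these data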;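 further: growth measured after 20 h incubation at 37 °C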
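Test system: E. coli BW25113 ΔtolC::kan bacteria; incubation: 37 °C, 20 h exposure; medium: LB broth supplemented with 50 µg/mL kanamycin; read-out basis: percent growth inhibition; signal: A615 absorbance measurement; compound: 10 µM final, single dose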
* marks the source's active call; other numbers are inactive results; x = no result shown. Unless noted, no stated cut-off is given here; in the data, active means inhibition above about 30%; inactive means the rest.

SMILES | PLAP act | HePTP inh | PostGolgi ctrl | PostGolgi yeast | Ecoli WT expand | Ecoli tolC
COc1ccc(NC(=O)N(C2CCCCC2)C(C)c2cccnc2)c(OC)c1 (stereo not given) | 1.3 | 9 | 28 | 80* | -3 | 8
O=C(Nc1cccc(C(F)(F)F)c1)N1CCC(c2nc(-c3ccc(F)cc3)no2)CC1 | 0.9 | -3 | 70* | 1 | -1 | 89*
COc1cccc(C(=O)Nc2nnc(-c3cccs3)o2)c1 | 1.6 | 3 | 39* | -8 | 80* | 69*
CCc1nnc(N2CCN(c3ncnc4c3oc3ccccc34)CC2)s1 | 1.6 | 8 | 2 | 5 | -4 | 32
CC(C)c1nc(SCC(=O)N2CCCc3ccccc32)c2c(=O)n(C)c(=O)n(C)c2n1 | 1.3 | x | 35* | 10 | -6 | x
CCCC(=O)C1=C(O)C(C(=O)OC)C(C)(C)CC1=Nc1ccccc1OC (stereo not given) | x | -1 | x | x | x | x
CC(=O)OC1CCC2(C)C(=CCC3C2CCC2(C)C(C(C)=NO)CCC32)C1 (stereo not given) | x | -10 | x | x | x | x
COc1ccccc1-n1cnnc1SC1CCOC1=O (stereo not given) | 1 | 1 | -2 | -2 | -4 | 1
Cc1ccc(C(=O)N2CCN3C(=O)c4ccccc4C23c2ccc(Cl)cc2)cc1 (stereo not given) | 1.6 | x | 39* | 21 | -9 | x
O=C(O)c1cnn2c1NC(c1ccc3c(c1)OCO3)CC2C(F)(F)F (stereo not given) | x | -5 | x | x | x | x
C=CCn1c2ccccc2c2nnc(SCN3C(=O)c4ccccc4C3=O)nc21 | 1.1 | 18 | 28 | 39* | -7 | 23
[N-]=[N+]=CC(=O)CCCN1C(=O)c2ccccc2C1=O | 1.3 | 9 | 1 | -1 | 0 | -20
O=C1C2C3C=CC(C3)C2C(=O)N1/N=C/c1cn(Cc2ccc(F)cc2)c2ccccc12 (stereo not given) | 0.9 | x | 37* | -11 | -6 | x
COc1ccc(CN2CCN(Cc3ccncc3)CC2)cc1Br | x | 7 | x | x | x | x
CC(C)(C(=O)O)c1ccc([N+](=O)[O-])cc1 | x | 8 | x | x | x | x
O=C(C1CCCCC1)N(Cc1ccccc1)Cc1ccccc1 | x | -2 | x | x | x | x
C=CC[n+]1c(/C=C/c2ccc(N(C)C)cc2)ccc2ccccc21 | x | -7 | x | x | x | x
O=C(Cn1ncc2c1-c1ccccc1OC2)N(Cc1ccco1)C1CCCCC1 | 1.6 | 2 | 32* | 1 | 6 | 38
O=C(Nc1ccc2ccccc2c1)C1CC(=O)N(c2cccc([N+](=O)[O-])c2)C1 (stereo not given) | x | 4 | x | x | x | x
CC1CN(CCCOc2ccccc2[N+](=O)[O-])CC(C)O1 (stereo not given) | 1.1 | x | 2 | 4 | 2 | x
O=C(O)c1nn2c(C(F)(F)F)c3c(nc2c1Cl)-c1ccccc1CC3 | x | 70* | x | x | x | x
Clc1ccccc1CSc1nc2ccncc2[nH]1 | 2.7* | x | 11 | -2 | 14 | x
Cc1cc(Cl)ccc1OC(C)C(=O)N1CCN(c2cccc(Cl)c2)CC1 (stereo not given) | x | -12 | x | x | x | x
O=C(Nc1ccc(-c2nc3ccccc3s2)c(O)c1)c1ccc2c(c1)OCCO2 | x | 68* | x | x | x | x
O=C1OCC2=C1C(c1ccc(F)cc1)Sc1ccccc1N2 (stereo not given) | 1.1 | x | -7 | 94* | 1 | x
SMILES | PLAP act | HePTP inh | PostGolgi ctrl | PostGolgi yeast | Ecoli WT expand | Ecoli tolC
CCC1(C)OC(=O)N2CCc3c(C)[nH]c4c(C)ccc(c34)C21C (stereo not given) | 1.3 | 4 | 32* | -1 | 8 | 44
O=C(c1ccc(COc2ccccc2Br)o1)N1CCN(c2ccccn2)CC1 | 1.4 | x | 35* | -3 | -14 | x
On1onc2c3cc(-c4ccccc4)nc3ccc21 | 0.7 | 12 | 94* | 96* | 42 | 98*
COc1ccc(NC(=O)c2cc(Br)ccc2I)cc1Cl | x | 1 | x | x | x | x
COc1ccc(O)c(-c2cn[nH]c2-c2cccs2)c1 | 1.4 | 2 | 8 | -3 | -6 | 15
O=C(Nc1cc(C(F)(F)F)cc(C(F)(F)F)c1)c1ccc([N+](=O)[O-])cc1 | x | 0 | x | x | x | x
CC1=C(C(=O)Nc2ccccc2Cl)C(c2cccc(Cl)c2)NC(=O)N1 (stereo not given) | x | -2 | x | x | x | x
CCOC(=O)N/N=C(\C)Cc1ccc2c(c1)OCO2 | x | 4 | x | x | x | x
COC(=O)c1ccc(C2c3c(n[nH]c3C)C(=O)N2c2ccc(C)cc2)cc1 (stereo not given) | 2.3* | -9 | 26 | 6 | 4 | 75*
CC1(C)CC(=O)c2sc(NC(=O)CSC3=NCCS3)nc2C1 | x | 8 | x | x | x | x
Cc1cccc(OCCCCc2c(C)n[nH]c2C)c1C | 2.4* | 6 | 38* | 8 | 10 | 100*
N#Cc1c(N)c(C#N)c(-c2ccc3c(c2)OCO3)c2c1CCCC2 | 1 | 9 | 19 | 6 | -7 | 16
Cc1cccc(NS(=O)(=O)c2cc(C(=O)N3CCc4ccccc4C3)ccc2Cl)c1C | 1.4 | x | 74* | 97* | -10 | x
O=C1c2ccccc2C(O)(Cc2ccccc2)N1C1CCCCC1 (stereo not given) | 1.1 | 0 | 19 | 5 | -4 | 100*
COc1ccccc1OCCCc1c(C)n[nH]c1C | 1.4 | 1 | 100* | 109* | 9 | 5
COc1ccc(-c2nc(-c3cc(OC)c(O)c(OC)c3)[nH]c2-c2ccc(OC)cc2)cc1 | x | -3 | x | x | x | x
CCN(CC)S(=O)(=O)c1cc(Br)c(C)cc1OC | 0.9 | 6 | 33* | -14 | 0 | 20
O=C(/C=C/c1ccccc1)NC(=S)Nc1ccc(O)c(-c2nc3ccccc3o2)c1 | x | -5 | x | x | x | x
O=C(NNC(=S)NC(=O)C12CC3CC(CC(C3)C1)C2)c1ccncc1 | 1.9 | x | 48* | 42* | 5 | x
O=C(CCC(=O)c1cccs1)OCC(=O)c1ccc(Cl)s1 | 1 | -6 | 14 | 2 | 10 | 7
O=C(Cc1ccc(Cl)cc1)c1ccc2c(c1)OCCO2 | x | -1 | x | x | x | x
Cc1ccc(S(=O)(=O)NCc2nc3ccccc3[nH]2)cc1 | 2.3* | 9 | 1 | -12 | 6 | -20
CO/N=C(/C(=N/OC)c1ccccc1)c1ccccc1 | x | 3 | x | x | x | x
CC(=O)Nc1ccc(C(=O)NC2=NCCS2)cc1 | x | 4 | x | x | x | x
CSc1nnc2c(n1)OC(c1cccc(C)n1)Nc1ccccc1-2 (stereo not given) | x | 9 | x | x | x | x
SMILES | PLAP act | HePTP inh | PostGolgi ctrl | PostGolgi yeast | Ecoli WT expand | Ecoli tolC
c1ccc2oc(N3CCOCC3)nc2c1 | x | -1 | x | x | x | x
Cc1cccnc1Nc1nc(-c2ccccn2)cs1 | 1.1 | x | 52* | 101* | 20 | x
O=C(O)c1ccc(Nc2nc(-c3ccccc3)c3ccccc3n2)cc1 | x | 9 | x | x | x | x
Cc1ccc(NC(=O)CSc2nnc(Cc3cccn3C)n2-c2ccc(F)cc2)cc1 | 1.5 | 9 | 13 | -4 | 6 | 17
Nc1ccccc1C(=O)NNc1ncc(C(F)(F)F)cc1Cl | 2* | x | 1 | 0 | 4 | x
O=C(CN(C(=O)CNC(=O)c1ccco1)c1ccc(Cl)c(Cl)c1)NC1CCCCC1 | 1.3 | -3 | 6 | -3 | 9 | 72*
